ChEMBL document CHEMBL5126648, “Charting the Chemical Space of Acrylamide-Based Inhibitors of zDHHC20” (ACS Med Chem Lett, 2022)
Calls of active or inactive are those of the source. No cut-off for these calls is given here.

Columns and labels:
[1] = biological target: T1, Palmitoyltransferase ZDHHC20 (Homo sapiens) (UniProt Q5W0Z9); assay: Binding affinity to human myc-His6-tagged zDHHC20 expressed in HEK293T cells at 1 uM measured after 1 hr by TAMRA-azide-labelled in-gel fluorescence analysis; format: cell-based
T1 sequence (whole entry): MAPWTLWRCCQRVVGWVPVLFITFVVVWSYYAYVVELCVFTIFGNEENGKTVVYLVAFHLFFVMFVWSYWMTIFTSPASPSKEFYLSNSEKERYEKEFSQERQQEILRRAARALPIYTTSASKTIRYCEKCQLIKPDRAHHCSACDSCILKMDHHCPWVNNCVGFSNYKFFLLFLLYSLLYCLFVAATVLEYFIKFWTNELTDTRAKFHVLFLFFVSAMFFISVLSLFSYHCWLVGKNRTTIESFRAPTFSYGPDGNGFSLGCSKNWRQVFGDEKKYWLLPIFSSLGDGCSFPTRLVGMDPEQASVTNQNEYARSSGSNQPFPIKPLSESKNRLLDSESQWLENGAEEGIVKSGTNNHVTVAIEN
Outline: (§1)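 Myc-tagged enzyme overexpressed in HEK293T cells; cells treated with probe at 1 μM for 1 h. Lysates then clicked to TAMRA-azide, proteins resolved by SDS-PAGE and read by in-gel fluorescence. Expression checked by anti-myc Western blot. n = 2.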

[2] = biological target: T2, Palmitoyltransferase ZDHHC2 (Homo sapiens) (UniProt Q9UIJ5); assay: Binding affinity to human myc-His6-tagged zDHHC2 expressed in HEK293T cells at 1 uM measured after 1 hr by TAMRA-azide-labelled in-gel fluorescence analysis; format: cell-based; outline: as §1
T2 sequence (whole entry): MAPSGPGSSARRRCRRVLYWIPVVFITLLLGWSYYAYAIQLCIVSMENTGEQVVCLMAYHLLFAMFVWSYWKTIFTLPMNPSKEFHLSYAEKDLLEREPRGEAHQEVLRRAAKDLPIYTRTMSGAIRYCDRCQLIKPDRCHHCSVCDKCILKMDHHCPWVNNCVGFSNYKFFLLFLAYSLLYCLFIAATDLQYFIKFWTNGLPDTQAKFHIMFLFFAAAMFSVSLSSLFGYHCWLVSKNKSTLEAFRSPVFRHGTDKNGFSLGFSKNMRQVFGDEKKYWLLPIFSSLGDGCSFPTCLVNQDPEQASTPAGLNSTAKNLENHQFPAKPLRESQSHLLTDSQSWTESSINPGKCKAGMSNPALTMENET

[3] = biological target: T3, Palmitoyltransferase ZDHHC2 (Homo sapiens, UniProt Q9UIJ5); assay: Inhibition of human myc-His6-tagged zDHHC2 expressed in HEK293T cells using 5-FAM-GTQGCMGLPCVVM-COOH as substrate preincubated for 30 mins followed by substrate addition and measured at 1 min interval for 2 hrs in presence of palmitoyl-CoA by fluorescence polarization assay
T3 sequence (Q9UIJ5 whole entry): T2 sequence (whole entry)

[4] = biological target: T4, Palmitoyltransferase ZDHHC20 (Homo sapiens, UniProt Q5W0Z9); assay: Inhibition of human myc-His6-tagged zDHHC20 expressed in HEK293T cells using 5-FAM-GTQGCMGLPCVVM-COOH as substrate preincubated for 1 hr followed by substrate addition and measured at 1 min interval for 2 hrs in presence of palmitoyl-CoA by fluorescence polarization assay
T4 sequence (Q5W0Z9 whole entry): T1 sequence (whole entry)
Outline: (§2)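 Purified zDHHC20 run in the acyl-cLIP assay, an earlier adaptation by the same group. Enzyme-mediated acylation of a peptide is read as polarized fluorescence.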

[5] = biological target: T2, Palmitoyltransferase ZDHHC2 (Homo sapiens); assay: Inhibition of human myc-His6-tagged zDHHC2 expressed in HEK293T cells at 10 uM using 5-FAM-GTQGCMGLPCVVM-COOH as substrate preincubated for 30 mins followed by substrate addition and measured at 1 min interval for 2 hrs in presence of palmitoyl-CoA by fluorescence polarization assay; details: time 150.0 min
[6] = Lipophilicity, log P of compound; format: physicochemical; details: octanol/water
[7] = biological target: T1, Palmitoyltransferase ZDHHC20 (Homo sapiens); assay: Inhibition of human myc-His6-tagged zDHHC20 expressed in HEK293T cells at 10 uM using 5-FAM-GTQGCMGLPCVVM-COOH as substrate preincubated for 1 hr followed by substrate addition and measured at 1 min interval for 2 hrs in presence of palmitoyl-CoA by fluorescence polarization assay; details: time 3.0 hrs; outline: as §2

| SMILES | IC50 [3] | IC50 [4] | logP [6] | other results |
| --- | --- | --- | --- | --- |
| C#CCOC(=O)/C=C/C(=O)NCCCCCCCCCCCCCC | – | – | – | Activity [1]: Active; Activity [2]: Active |
| C#CCN(CCCCCCCCCCCCCC)C(=O)C=C | – | – | – | Activity [1]: Active; Activity [2]: Active |
| CCCCCCCCCCCCCCNC(=O)/C=C\C(=O)OCC#N | 2660 nM | 2870 nM | – | – |
| C#CCOC(=O)/C=C\C(=O)NCCCCCCCCCCCCCC | – | 3430 nM | – | Activity [1]: Active; Activity [2]: Active; inhibition [5]: Active |
| CCCCCCCCCCCCCCNC(=O)/C=C\C(=O)OCc1cn(CCCNC(=O)CCNC(=O)[C@H](O)C(C)(C)CO)nn1 | – | 9730 nM | 3.33 | – |
| C=CC(=O)N(CC#N)CCOCCCCCCCCCCC | – | 1970 nM | 4.1 | inhibition [5]: Active |
| CCCCCCCCCCCCCCNC(=O)/C=C\C(=O)OCc1cn(CCOCCOCCOCCO)nn1 | – | – | 4.55 | inhibition [7]: Active |
| CCCCCCCCCCCCCCN(CC#N)C(=O)/C=C\C(=O)O | – | 3450 nM | – | – |
| C=CC(=O)N(CC#N)CCCCCCCCCCCCCC | 590 nM | 1350 nM | 5.48 | inhibition [5]: Active |
| CCCCCCCCCCCCCCNC(=O)/C=C\C(=O)OC | – | – | – | inhibition [7]: Active |
| C=CC(=O)NCCCCCCCCCCCCCC | 59900 nM | 21400 nM | – | – |
| CCCCCCCCCCCCCCC(Br)C(=O)O (centres undefined) | 2020 nM | 5550 nM | – | – |
| CCCCCCCCCCCCCCNC(=O)/C=C\C(=O)Oc1ccccc1 | 2020 nM | – | – | inhibition [7]: 50% |
